Measurements from ChEMBL document CHEMBL1156776, “Hybrid inhibitors of phosphatidylinositol 3-kinase (PI3K) and the mammalian target of rapamycin (mTOR): design, synthesis, and superior antitumor activity of novel wortmannin-rapamycin conjugates” (J Med Chem, 2010).
Converted amounts (≈) assume the structure as drawn. Values belong to the compound of their own block, whether it stands above or below them. The source made the active and inactive calls. The rule behind the calls is not given here.

Columns and labels:
[1] = Stability in rat plasma assessed as compound remaining after 30 mins relative to basal level; format: ADME, cell-free; conditions: read-out: Stability
How it was run: (§1)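 Compound was incubated in heparinized plasma at 37 °C for 2 h. Samples taken at various time points were quenched with acetonitrile, dried under nitrogen and reconstituted in methanol/water 20:80. Intact compound was quantified by LC/MS.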

[2] = Stability in rat plasma assessed as compound remaining after 5 mins relative to basal level; format: ADME, cell-free; conditions: read-out: Stability; how it was run: as §1
[3] = Stability in rat plasma assessed as compound remaining after 120 mins relative to basal level; format: ADME, cell-free; conditions: read-out: Stability; how it was run: as §1
[4] = organism: Homo sapiens; test: Stability in human plasma assessed as compound remaining after 90 mins relative to basal level
[5] = Stability in rat plasma assessed as compound remaining after 90 mins relative to basal level; format: ADME, cell-free; conditions: read-out: Stability; how it was run: as §1
[6] = Stability in mouse plasma assessed as compound remaining after 120 mins relative to basal level; format: ADME, cell-free; conditions: read-out: Stability; how it was run: as §1
[7] = organism: Homo sapiens; test: Stability in human plasma assessed as compound remaining after 15 mins relative to basal level
[8] = tested on: U-87MG ATCC; test: Antitumor activity against human U87MG cells xenografted in nude mouse assessed as tumor growth inhibition at 3 mg/kg, iv once weekly; format: functional, organism-based; set-up: dose 3 mg/kg
How it was run: (§2)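 U87MG glioma xenografts in nude mice were staged and randomized (n = 10). Dosing was iv once weekly in D5W (days 0, 6 or days 0, 6, 13), with vehicle controls. Tumor volume was measured twice weekly.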

[9] = tested on: Plasma; test: Stability in mouse plasma in presence of esterase inhibitor sodium fluoride; format: ADME, cell-free
How it was run: (§3)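 Compound was incubated in nude mouse plasma or whole blood at 37 °C for 2 h, with heparin or sodium fluoride/EDTA as anticoagulant. Time-point samples were quenched with acetonitrile, dried, reconstituted and analysed by LC/MS for parent and hydrolysis products.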

[10] = Stability in rat plasma assessed as compound remaining after 15 mins relative to basal level; format: ADME, cell-free; conditions: read-out: Stability; how it was run: as §1
[11] = target: Serine/threonine-protein kinase mTOR (Homo sapiens) (UniProt P42345); test: Inhibition of mTOR
[12] = tested on: U-87MG ATCC; test: Antitumor activity against human U87MG cells xenografted in nude mouse assessed as tumor growth inhibition administered iv once weekly; format: functional; how it was run: as §2
[13] = Stability in mouse plasma assessed as compound remaining after 60 mins relative to basal level; format: ADME, cell-free; conditions: read-out: Stability; how it was run: as §1
[14] = Solubility in water; format: physicochemical
[15] = organism: Homo sapiens; test: Stability in human plasma assessed as compound remaining after 30 mins relative to basal level
[16] = Stability in rat plasma assessed as compound remaining after 60 mins relative to basal level; format: ADME, cell-free; conditions: read-out: Stability; how it was run: as §1
[17] = tested on: U-87MG ATCC; test: Antitumor activity against human U87MG cells xenografted in nude mouse assessed as tumor growth inhibition at 5 mg/kg, iv once weekly; format: functional, organism-based; set-up: dose 5 mg/kg; how it was run: as §2
[18] = Stability in human liver microsomes assessed as compound remaining after 30 mins; format: ADME, Microsome; conditions: read-out: Stability
How it was run: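 Compound (10 μM) was incubated with human liver microsomes (1 mg/mL) at 37 °C for 30 min, alongside buffer (pH 7.4) and boiled-microsome controls. NADPH dependence was examined. Reactions were quenched with 3 volumes of cold acetonitrile.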

[19] = Stability in mouse plasma assessed as compound remaining after 30 mins relative to basal level; format: ADME, cell-free; conditions: read-out: Stability; how it was run: as §1
[20] = tested on: U-87MG ATCC; test: Antitumor activity against human U87MG cells xenografted in nude mouse assessed as inhibition of AKT T308 phosphorylation at 15 mg/kg, iv administered as single dose measured after 2 hrs; format: functional, organism-based; set-up: dose 15 mg/kg
How it was run: (§4)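 Nude mice bearing U87MG tumors got a single iv dose. Tumors were excised 2 h later and analysed by Western blot for phosphoproteins (AKT S473, T308) against vehicle-treated controls.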

[21] = Stability in mouse plasma assessed as compound remaining after 15 mins relative to basal level; format: ADME, cell-free; conditions: read-out: Stability; how it was run: as §1
[22] = Stability in mouse plasma assessed as compound remaining after 90 mins relative to basal level; format: ADME, cell-free; conditions: read-out: Stability; how it was run: as §1
[23] = tested on: U-87MG ATCC; test: Antitumor activity against human U87MG cells xenografted in nude mouse assessed as inhibition of AKT S473 phosphorylation at 15 mg/kg, iv administered as single dose measured after 2 hrs; format: functional, organism-based; set-up: dose 15 mg/kg; how it was run: as §4
[24] = tested on: A498; test: Antitumor activity against human A498 cells xenografted in nude mouse assessed as tumor growth inhibition at 30 mg/kg, iv once weekly
[25] = tested on: U-87MG ATCC; test: Antitumor activity against human U87MG cells xenografted in nude mouse assessed as inhibition of S6K phosphorylation at 15 mg/kg, iv administered as single dose measured after 2 hrs; format: functional, organism-based; set-up: dose 15 mg/kg
[26] = organism: Homo sapiens; test: Stability in human plasma assessed as compound remaining after 60 mins relative to basal level
[27] = organism: Homo sapiens; test: Stability in human plasma assessed as compound remaining after 120 mins relative to basal level
[28] = tested on: HT-29; test: Antitumor activity against human HT-29 cells xenografted in nude mouse assessed as tumor growth inhibition at 15 mg/kg, iv once weekly; format: functional, organism-based; set-up: dose 15 mg/kg
How it was run: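 Nude mice bearing HT29 colon xenografts were randomized into groups (n = 10) and dosed iv once weekly. Agents were in 5% dextrose in water, or in 4% ethanol/5% polysorbate 80/5% PEG400 for the rapamycin-type agent. Tumor growth was monitored against vehicle.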

[29] = Stability in nude mouse whole blood assessed as release of (4S,4aR,6aS,7S,9aR,E)-1-(((3-(dimethylamino)propyl)(methyl)amino)methylene)-7,11-dihydroxy-4-(methoxymethyl)-4a-methyl-2,10-dioxo-1,2,4,4a,5,6,6a,7,8,9,9a,10-dodecahydroindeno[4,5-h]isochromen-5-yl hydrogen carbonate; format: ADME, tissue-based; how it was run: as §3
[30] = Stability in nude mouse whole blood assessed as rapamycin formation; format: ADME, tissue-based; how it was run: as §3
[31] = Stability in nude mouse whole blood assessed as 8-((4S,4aR,6aS,7S,9aR,E)-5-(carboxyoxy)-1-(((3-(dimethylamino)propyl)(methyl)amino)methylene)-11-hydroxy-4-(methoxymethyl)-4a-methyl-2,10-dioxo-1,2,4,4a,5,6,6a,7,8,9,9a,10-dodecahydroindeno[4,5-h]isochromen-7-yloxy)-8-oxooctanoic acid formation; format: ADME, tissue-based; how it was run: as §3
[32] = Stability in nude mouse liver microsomes assessed as compound remaining after 30 mins; format: ADME, Microsome; conditions: read-out: Stability
How it was run: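 Female nude mouse liver microsomes were incubated with compound for 30 min at 37 °C, with NADPH dependence examined. Remaining parent and hydrolysis products were measured.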

[33] = Stability in mouse plasma assessed as compound remaining after 5 mins relative to basal level; format: ADME, cell-free; conditions: read-out: Stability; how it was run: as §1
[34] = Inhibition of PI3K
[35] = organism: Homo sapiens; test: Stability in human plasma assessed as compound remaining after 5 mins relative to basal level
[36] = tested on: U-87MG ATCC; test: Antitumor activity against human U87MG cells xenografted in nude mouse assessed as inhibition of S6K phosphorylation at 10 mg/kg, iv administered as single dose measured after 2 hrs; format: functional, organism-based; set-up: dose 10 mg/kg
[37] = tested on: U-87MG ATCC; test: Antitumor activity against human U87MG cells xenografted in nude mouse assessed as inhibition of AKT S473 phosphorylation at 10 mg/kg, iv administered as single dose measured after 2 hrs; format: functional, organism-based; set-up: dose 10 mg/kg; how it was run: as §4
[38] = tested on: A498; test: Antitumor activity against human A498 cells xenografted in nude mouse assessed as tumor growth inhibition at 25 mg/kg, iv once weekly
[39] = tested on: U-87MG ATCC; test: Antitumor activity against human U87MG cells xenografted in nude mouse assessed as inhibition of AKT T308 phosphorylation at 10 mg/kg, iv administered as single dose measured after 2 hrs; format: functional, organism-based; set-up: dose 10 mg/kg; how it was run: as §4
[40] = Solubility at pH 7.4; format: physicochemical; conditions: buffer

- remaining at 0.5 h [1]: 71%
- remaining at 5 min [2]: 91%
- remaining at 2 h [3]: 46%
- remaining at 1.5 h [4]: 82%
- remaining at 1.5 h [5]: 53%
- remaining at 2 h [6]: 8%
- remaining at 0.25 h [7]: 93%
- Stability [9]: Stable
- remaining at 0.25 h [10]: 80%
- inhibition [11]: inactive
- remaining at 1 h [13]: 13%
- solubility ([14]; buffer): Soluble
- solubility ([14]; water, read-out: solubility): 460 µg/mL (≈ 288 µM)
- remaining at 0.5 h [15]: 91%
- remaining at 1 h [16]: 64%
- remaining at 0.5 h [18]: ≥ 50%
- remaining at 0.5 h [19]: 18%
- remaining at 0.25 h [21]: 39%
- remaining at 1.5 h [22]: 10%
- remaining at 1 h [26]: 83%
- remaining at 2 h [27]: 83%
- Stability [29]: Stable
- Stability [30]: Unstable
- Stability [31]: Unstable
- remaining at 0.5 h [32]: ≥ 50%
- remaining at 5 min [33]: 53%
- inhibition [34]: inactive
- remaining at 5 min [35]: 86%
SMILES: COC[C@H]1OC(=O)/C(=C\N(C)CCCN(C)C)C2=C(O)C(=O)C3=C([C@H](OC(C)=O)C[C@]4(C)[C@@H](OC(=O)CCCCCCC(=O)O[C@@H]5CC[C@@H](C[C@@H](C)[C@@H]6CC(=O)[C@H](C)/C=C(\C)[C@@H](O)[C@@H](OC)C(=O)[C@H](C)C[C@H](C)/C=C/C=C/C=C(\C)[C@@H](OC)C[C@@H]7CC[C@@H](C)[C@@](O)(O7)C(=O)C(=O)N7CCCC[C@H]7C(=O)O6)C[C@H]5OC)CC[C@@H]34)[C@]21C
- Activity [8]: Active
- Activity [12]: Dose-dependent effect
- Activity [17]: Active
- Activity [20]: Active
- Activity [23]: Active
- Activity [24]: Active
- Activity [25]: Active
- Activity [28]: Active

- solubility ([14]; buffer): Insoluble
SMILES: CO[C@H]1C[C@@H]2CC[C@@H](C)[C@@](O)(O2)C(=O)C(=O)N2CCCC[C@H]2C(=O)O[C@H]([C@H](C)C[C@@H]2CC[C@@H](O)[C@H](OC)C2)CC(=O)[C@H](C)/C=C(\C)[C@@H](O)[C@@H](OC)C(=O)[C@H](C)C[C@H](C)/C=C/C=C/C=C/1C [SIROLIMUS]
- Activity [36]: Active
- Activity [37]: inactive
- Activity [38]: Active
- Activity [39]: inactive

SMILES: C=CCN(/C=C1\C(=O)O[C@H](COC)[C@@]2(C)C1=C(O)C(=O)C1=C2[C@H](OC(C)=O)C[C@]2(C)[C@@H](O)CC[C@@H]12)CC=C
- solubility [40]: > 100 µg/mL

- remaining at 2 h [6]: 4%
- Stability [9]: Stable
- inhibition [11]: inactive
- inhibition [34]: inactive
SMILES: COC[C@H]1OC(=O)/C(=C\N(C)CCCN(C)C)C2=C(O)C(=O)C3=C([C@H](OC(C)=O)C[C@]4(C)[C@@H](OC(=O)CCCCC(=O)O[C@@H]5CC[C@@H](C[C@@H](C)[C@@H]6CC(=O)[C@H](C)/C=C(\C)[C@@H](O)[C@@H](OC)C(=O)[C@H](C)C[C@H](C)/C=C/C=C/C=C(\C)[C@@H](OC)C[C@@H]7CC[C@@H](C)[C@@](O)(O7)C(=O)C(=O)N7CCCC[C@H]7C(=O)O6)C[C@H]5OC)CC[C@@H]34)[C@]21C
- Activity [8]: Active
